Molecules are shown by their SMILES. In brackets after ≈: the same amount, converted by molar mass. Activity calls are given as the source filed them. The calls are words filed in the database; no cut-off is given here. Starred links: 1 amine or outer side, 2 acyl side, 3 side chain; linkers in the order of their positions; H or OH if unused. Non-standard residues stand in square brackets, D forms with d. Residues, ends and D or L forms follow the SMILES beside them. ξ: configuration not given here. *: point of attachment. Pheψ(R-CH(OH)CH2N)Pro = O=C([C@@H]1CCCN1C[C@@H](O)[C@H](Cc1ccccc1)N[*:1])[*:2]; Pheψ(R-CHOHCH2N)ξPro = O=C(C1CCCN1C[C@@H](O)[C@H](Cc1ccccc1)N[*:1])[*:2]; Phe(3-Ph) = N[C@@H](Cc1cccc(-c2ccccc2)c1)C(=O)O; Bip = N[C@@H](Cc1ccc(-c2ccccc2)cc1)C(=O)O; 2Nal = N[C@@H](Cc1ccc2ccccc2c1)C(=O)O; hPhe = N[C@@H](CCc1ccccc1)C(=O)O; Boc = CC(C)(C)OC(=O)*

As a reminder, the Ki is the equilibrium dissociation constant of an inhibitor or competing ligand from its target. A low value points to higher affinity. Broadly, the IC50 is the concentration needed to halve the response being measured. Low readings indicate inhibition by little substance, high ones a need for much substance. The EC50 is the concentration that produces a half-maximal response.

In assay [1] the target is Human immunodeficiency virus type 1 protease (Human immunodeficiency virus 1, UniProt Q72874). Nature of the assay: Binding affinity to HIV protease. An outline of the steps: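 Continuous fluorometric assay of HIV protease (6.2 nM enzyme) at pH 6.4 with substrate AntThrIleNlePhe(p-NO2)GlnArgNH2. Ki derived assuming pure competitive tight-binding inhibition, by nonlinear least-squares fit to Morrison's tight-binding equation.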

In assay [2] the test system is Simian immunodeficiency virus. Nature of the assay: Compound was evaluated for the inhibition of SIV induced syncytia formation. It counts as functional, organism-based. An outline of the steps: (§1)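 CEM×174 cells pretreated 30 min with serial 2-fold inhibitor dilutions, then infected with cell-free SIVmac251. Fresh inhibitor added at 48 h. CPE scored as multinucleated giant cell appearance after 7-day incubation. IC50 is the concentration giving 50% CPE inhibition versus infected controls. AZT positive control.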

For assay [3], the system named is CCRF-CEM. Nature of the assay: Compound was evaluated for the inhibition of HIV infected CEM cells. It counts as functional, Homo sapiens. An outline of the steps: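 CEM (CD4+ lymphocyte line) cultures infected with HTLV-IIIb at MOI 0.1. Compound added 1 h before inoculation; peptides re-dosed days 2 and 5 post-infection. Virus-induced CPE quantitated at day 7 by formazan dye. Controls were untreated, infected and compound-only cells. EC50 for 50% CPE inhibition by linear regression. AZT positive control.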

In assay [4] the test system is Simian immunodeficiency virus. Nature of the assay: Compound was evaluated at highest concentration (>10 syncytia formation; NA = not active. Type of assay: functional, organism-based. In short, it runs like this:
as §1

In assay [5] the test system is CCRF-CEM. The assay can be described thus: Compound was evaluated at highest concentration (>10 uM) for the inhibition of HIV infected CEM cells; NA = not active. Type of assay: functional, cell-based. Conditions: Homo sapiens. An outline of the steps:
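CEM (CD4+ lymphocyte) cells infected with HTLV-IIIb at MOI 0.1; compound added 1 h before inoculation, with extra doses on days 2 and 5 for metabolically unstable compounds such as peptides. Virus-induced CPE read at day 7 by formazan dye.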

On to `CC[C@H](C)[C@H](NC(=O)C1CCCN1C[C@@H](O)[C@H](Cc1ccccc1)NC(=O)[C@H](CC(N)=O)NC(=O)c1ccc2ccccc2n1)C(=O)N[C@H](C(=O)OC)C(C)C` (stereo partly drawn), for which, in assay [1], the Ki amounted to 2.5 nM.
Still for that read-out and setting: the result for `CC[C@H](C)[C@H](NC(=O)C1CCCN1C[C@@H](O)[C@H](Cc1ccccc1)NC(=O)[C@H](CC(N)=O)NC(=O)[C@H](CC(C)C)NC(=O)OC(C)(C)C)C(=O)N[C@H](C(=O)OC)C(C)C` (stereo partly drawn) (Boc-LN[Pheψ(R-CHOHCH2N)ξPro]IV-OMe) reads 66 nM.
Same read-out and setting: the same measure for `CC[C@H](C)[C@H](NC(=O)[C@@H]1CCCN1C[C@@H](O)[C@H](Cc1ccccc1)NC(=O)[C@H](CC(N)=O)NC(=O)c1ccc2ccccc2n1)C(=O)N[C@@H](Cc1ccccc1)C(=O)OC`: 0.1 nM; for `CC[C@H](C)[C@H](NC(=O)C1CCCN1C[C@@H](O)[C@H](Cc1ccccc1)NC(=O)[C@H](CC(N)=O)NC(=O)OC(C)(C)C)C(=O)N[C@H](C(=O)OC)C(C)C` (stereo partly drawn): 440 nM.
Same read-out and setting: the same measure for `CC[C@H](C)[C@H](NC(=O)C1CCCN1C[C@@H](O)[C@H](Cc1ccccc1)NC(=O)[C@H](CC(N)=O)NC(=O)[C@H](CC(C)C)NC(=O)[C@H](CO)NC(C)=O)C(=O)N[C@@H](Cc1c[nH]c2ccccc12)C(=O)OC` (stereo partly drawn) (Ac-SLN[Pheψ(R-CHOHCH2N)ξPro]IW-OMe): 3.6 nM.
`CC[C@H](C)[C@H](NC(=O)C1CCCN1C[C@@H](O)[C@H](Cc1ccccc1)NC(=O)[C@H](CC(N)=O)NC(=O)c1ccc2ccccc2n1)C(=O)NCCc1ccccn1` (stereo partly drawn): the IC50 in assay [2] turned out to be 4 µM. Moreover, the concentration giving a half-maximal response (EC50) with CCRF-CEM [3] was 0.19 µg/mL (≈ 0.248 µM). This compound yielded an inhibition constant (Ki) in assay [1] of 13 nM.
For `CC[C@H](C)[C@H](NC(=O)C1CCCN1C[C@@H](O)[C@H](Cc1ccccc1)NC(=O)[C@H](CC(N)=O)NC(=O)OCc1ccccc1)C(=O)NCCc1ccccn1` (stereo partly drawn), the affinity in assay [1], expressed as Ki, was 71 nM.
For `CC[C@H](C)[C@H](NC(=O)C1CCCN1C[C@@H](O)[C@H](Cc1ccccc1)NC(=O)[C@H](CC(N)=O)NC(=O)OCc1ccccc1)C(=O)N[C@@H](Cc1ccccc1)C(=O)OC` (stereo partly drawn), the concentration for half-maximal inhibition (IC50) in assay [2] was 8 µM. The compound further returned an EC50 in the assay with CCRF-CEM [3] of 0.6 µg/mL (≈ 0.749 µM). The compound also displayed an inhibition constant Ki in assay [1] of 1.7 nM.
`CC[C@H](C)[C@H](NC(=O)[C@@H]1CCCN1C[C@@H](O)[C@H](Cc1ccccc1)NC(=O)[C@H](CC(N)=O)NC(=O)[C@H](CC(C)C)NC(=O)[C@H](CO)NC(C)=O)C(=O)N[C@H](C(=O)OC)C(C)C` (Ac-SLN[Pheψ(R-CH(OH)CH2N)Pro]IV-OMe) displayed a Ki in assay [1] of 0.24 nM.
`CC[C@H](C)[C@H](NC(=O)C1CCCN1C[C@@H](O)[C@H](Cc1ccccc1)NC(=O)[C@H](CC(N)=O)NC(=O)[C@H](Cc1ccc2ccccc2c1)NC(=O)OC(C)(C)C)C(=O)N[C@H](C(=O)OC)C(C)C` (stereo partly drawn) (Boc-[2Nal]N[Pheψ(R-CHOHCH2N)ξPro]IV-OMe) showed a Ki in assay [1] of 7.8 nM.
On the same count and under the same terms, the same measure for `CC[C@H](C)[C@H](NC(=O)C1CCCN1C[C@@H](O)[C@H](Cc1ccccc1)NC(=O)[C@H](CC(N)=O)NC(=O)c1ccc2ccccc2n1)C(=O)N[C@@H](Cc1ccccc1)C(=O)OC` (stereo partly drawn): 0.4 nM; for `CC[C@H](C)[C@H](NC(=O)C1CCCN1C[C@@H](O)[C@H](Cc1ccccc1)NC(=O)[C@H](CC(N)=O)NC(=O)[C@H](CC(C)C)NC(C)=O)C(=O)N[C@H](C(=O)OC)C(C)C` (stereo partly drawn) (Ac-LN[Pheψ(R-CHOHCH2N)ξPro]IV-OMe): 4 nM; for `CC[C@H](C)[C@H](NC(=O)C1CCCN1C[C@@H](O)[C@H](Cc1ccccc1)NC(=O)[C@H](CC(N)=O)NC(=O)[C@H](CC(C)C)NC(=O)[C@H](CO)NC(C)=O)C(=O)N[C@@H](Cc1ccc2ccccc2c1)C(=O)OC` (stereo partly drawn) (Ac-SLN[Pheψ(R-CHOHCH2N)ξPro]I[2Nal]-OMe): 5.1 nM.
For the compound `CC[C@H](C)[C@H](NC(=O)C1CCCN1C[C@@H](O)[C@H](Cc1ccccc1)NC(=O)[C@H](CC(N)=O)NC(=O)c1ccc2ccccc2n1)C(=O)N[C@@H](Cc1ccc2ccccc2c1)C(=O)OC` (stereo partly drawn), the Ki in assay [1] is 0.5 nM.
Same read-out and setting: the same measure for `CC[C@H](C)[C@H](NC(=O)C1CCCN1C[C@@H](O)[C@H](Cc1ccccc1)NC(=O)[C@H](CC(N)=O)NC(=O)[C@H](Cc1c(I)cc(O)cc1I)NC(=O)OC(C)(C)C)C(=O)N[C@H](C(=O)OC)C(C)C` (stereo partly drawn): 131 nM.
Still for that read-out and setting: the same measure for `CC[C@H](C)[C@H](NC(=O)C1CCCN1C[C@@H](O)[C@H](Cc1ccccc1)NC(=O)[C@H](CC(N)=O)NC(=O)[C@H](CC(C)C)NC(=O)[C@H](CO)NC(C)=O)C(=O)N[C@@H](Cc1ccccc1)C(=O)OC` (stereo partly drawn) (Ac-SLN[Pheψ(R-CHOHCH2N)ξPro]IF-OMe): 0.67 nM.
The same measure, in the same setting: the same measure for `CC[C@H](C)[C@H](NC(=O)C1CCCN1C[C@@H](O)[C@H](Cc1ccccc1)NC(=O)[C@H](CC(N)=O)NC(=O)[C@H](Cc1ccc(-c2ccccc2)cc1)NC(=O)OC(C)(C)C)C(=O)N[C@H](C(=O)OC)C(C)C` (stereo partly drawn) (Boc-[Bip]N[Pheψ(R-CHOHCH2N)ξPro]IV-OMe): 14 nM.
In assay [1], `CC[C@H](C)[C@H](NC(=O)C1CCCN1C[C@@H](O)[C@H](Cc1ccccc1)NC(=O)[C@H](CC(N)=O)NC(=O)[C@H](CC(C)C)NC(=O)[C@H](CO)NC(C)=O)C(=O)N[C@@H](CCc1ccccc1)C(=O)OC` (stereo partly drawn) (Ac-SLN[Pheψ(R-CHOHCH2N)ξPro]I[hPhe]-OMe) registered a Ki of 1.26 nM.
The same measure, in the same setting: the same measure for `CC[C@H](C)[C@H](NC(=O)C1CCCN1C[C@@H](O)[C@H](Cc1ccccc1)NC(=O)[C@H](CC(N)=O)NC(=O)[C@H](Cc1cccc(-c2ccccc2)c1)NC(=O)OC(C)(C)C)C(=O)N[C@H](C(=O)OC)C(C)C` (stereo partly drawn) (Boc-[Phe(3-Ph)]N[Pheψ(R-CHOHCH2N)ξPro]IV-OMe): 6.8 nM; for `CC[C@H](C)[C@H](NC(=O)C1CCCN1C[C@@H](O)[C@H](Cc1ccccc1)NC(=O)[C@H](CC(N)=O)NC(=O)[C@H](CCc1ccccc1)NC(=O)OC(C)(C)C)C(=O)N[C@H](C(=O)OC)C(C)C` (stereo partly drawn) (Boc-[hPhe]N[Pheψ(R-CHOHCH2N)ξPro]IV-OMe): 20 nM.
In the case of `CC[C@H](C)[C@H](NC(=O)[C@@H]1CCCN1C[C@@H](O)[C@H](Cc1ccccc1)NC(=O)[C@H](CC(N)=O)NC(=O)OCc1ccccc1)C(=O)N[C@@H](Cc1ccccc1)C(=O)OC`, the IC50 in assay [2] stood at 4 µM. In the assay with CCRF-CEM [3], this compound registered an EC50 of 0.31 µg/mL (≈ 0.387 µM). In assay [1], this compound displayed an inhibition constant Ki of 1 nM.
As to `CC[C@H](C)[C@H](NC(=O)C1CCCN1C[C@@H](O)[C@H](Cc1ccccc1)NC(=O)[C@H](CC(N)=O)NC(=O)OCc1ccccc1)C(=O)N[C@@H](Cc1ccc2ccccc2c1)C(=O)OC` (stereo partly drawn), in assay [1], affinity was put at a Ki of 1.9 nM.
`CC[C@H](C)[C@H](NC(=O)C1CCCN1C[C@@H](O)[C@H](Cc1ccccc1)NC(=O)[C@H](CC(N)=O)NC(=O)c1ccc2ccccc2n1)C(=O)N[C@@H](Cc1ccccc1)C(=O)NC` (stereo partly drawn) gave an IC50 in assay [2] of 4 µM. For the same compound, the EC50 with CCRF-CEM [3] came out at 0.13 µg/mL (≈ 0.158 µM). This compound registered a Ki in assay [1] of 0.8 nM.
As for `CC[C@H](C)[C@H](NC(=O)C1CCCN1C[C@@H](O)[C@H](Cc1ccccc1)NC(=O)[C@H](CC(N)=O)NC(=O)OCc1ccccc1)C(=O)N[C@H](C(=O)OC)C(C)C` (stereo partly drawn), affinity in assay [1] was put at a Ki of 9.7 nM.
Take `CC[C@H](C)[C@H](NC(=O)C1CCCN1C[C@@H](O)[C@H](Cc1ccccc1)NC(=O)[C@H](CC(N)=O)NC(=O)[C@H](CC(C)C)NC(=O)[C@H](CO)NC(C)=O)C(=O)N[C@H](C(=O)OC)C(C)C` (stereo partly drawn) (Ac-SLN[Pheψ(R-CHOHCH2N)ξPro]IV-OMe): the IC50 entry in assay [4] is listed as “Not Active”. Besides, in the assay on CCRF-CEM [5], the Inhibition entry is “inactive”. The compound further came in with a Ki in assay [1] of 0.6 nM.
In assay [2], `CC[C@H](C)[C@H](NC(=O)C1CCCN1C[C@@H](O)[C@H](Cc1ccccc1)NC(=O)[C@H](CC(N)=O)NC(=O)OCc1ccccc1)C(=O)N[C@@H](Cc1ccccc1)C(=O)NC` (stereo partly drawn) showed an IC50 of 4 µM. For the same compound, in the assay on CCRF-CEM [3], the EC50 came out at 0.3 µg/mL (≈ 0.375 µM). In assay [1], this compound returned a Ki of 1.5 nM.

These data come from ChEMBL document CHEMBL1125316, “New hydroxyethylamine HIV protease inhibitors that suppress viral replication” (J Med Chem, 1992).
